Results from ChEMBL document CHEMBL4334465, “SAR Studies on Aromatic Acylhydrazone-Based Inhibitors of Fungal Sphingolipid Synthesis as Next-Generation Antifungal Agents” (J Med Chem, 2019).
≈ marks a conversion by molar mass, not a printed value.

What was measured:
HepG2 = assay: Cytotoxicity against human HepG2 cells after 24 to 48 hrs by MTT assay; type: functional; details: read-out: LD50 (the source's name)
Method in brief: (§1)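 A549 and HepG2 kept in DMEM with 10% FBS and 1% pen-strep. At passage 7, seeded at 10⁵ cells/well and allowed to adhere 14 h. Compound added at 0.03–128 μg/mL, untreated wells as controls. Incubation 37°C, 5% CO₂ for 24 or 48 h. MTT (5 mg/mL in PBS) added for 4 h, formazan dissolved in DMSO, OD570.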

Cryptococcus neoformans [1] = assay: Fungicidal activity against Cryptococcus neoformans H99 measured after 48 hrs by time-kill assay; type: functional, var grubii H99
Method in brief: (§2)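 Overnight C. neoformans washed in PBS and resuspended in HEPES-buffered YNB, pH 7.4. 2 × 10⁴ cells exposed to a range of drug concentrations in 10 mL with 0.5% DMSO final, at 37°C, 5% CO₂, shaking at 200 rpm. Aliquots sampled over 96 h, diluted and plated on YPD; CFU counted after 48 h at 30°C.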

[2] = Selectivity index, ratio of LD50 for human A549 cells to MIC80 for Cryptococcus neoformans H99; type: toxicity; details: read-out: Selectivity Index
Method in brief: (§3)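 SI = LD₅₀/MIC₈₀. Cytotoxicity: A549 or HepG2 cells (DMEM, 10% FBS, passage 7, 10⁵ cells/well) adhered 14 h, then exposed to 0.03–128 μg/mL for 24 or 48 h at 37°C, 5% CO₂; MTT 4 h, formazan dissolved in DMSO, read at 570 nm. MIC₈₀ against C. neoformans from broth microdilution in HEPES-buffered YNB, pH 7.0.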

A549 = assay: Cytotoxicity against human A549 cells after 24 to 48 hrs by MTT assay; type: functional; details: read-out: LD50 (the source's name); method in brief: as §1
[3] = Selectivity index, ratio of LD50 for human HepG2 cells to MIC80 for Cryptococcus neoformans H99; type: toxicity; details: read-out: Selectivity Index; method in brief: as §3
Cryptococcus neoformans [4] = assay: Antifungal activity against Cryptococcus neoformans H99 measured after 24 to 72 hrs; type: functional; details: var grubii H99
Method in brief: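 Modified CLSI broth microdilution with inoculum per M27A3. Compounds were serially diluted 32 to 0.03 μg/mL. Media: C. neoformans in HEPES-buffered YNB without amino acids (pH 7.0, 2% glucose); Candida strains in YNB without ammonium sulfate or amino acids plus 1% asparagine (pH 7.0, 2% glucose); A. fumigatus in RPMI (pH 7.0, 2% glucose).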

Cryptococcus neoformans [5] = assay: Fungicidal activity against Cryptococcus neoformans H99 measured after 24 hrs by time-kill assay; type: functional, var grubii H99; method in brief: as §2

Row | SMILES | CC50 (HepG2) [µg/mL] | MFC100 (Cryptococcus neoformans [1]) [µg/mL] | selectivity ratio [2] | CC50 (A549) [µg/mL] | selectivity ratio [3] | MIC80 (Cryptococcus neoformans [4]) [µg/mL] | MFC100 (Cryptococcus neoformans [5]) [µg/mL]
1 | O=C(N/N=C/c1cc(Br)cc(Br)c1O)c1ccc(OC(F)(F)F)cc1F | 16 (≈ 32 µM) | 0.5 (≈ 1 µM) | 267 | 16 (≈ 32 µM) | 267 | 0.06 (≈ 0.12 µM) | 
2 | O=C(N/N=C/c1cc(F)ccc1O)c1cc(Br)ccc1Br |  |  |  |  |  | > 16 | 
3 | Cc1ccc(O)c(/C=N/NC(=O)c2cc(Br)cc(Br)c2O)c1 | 8 (≈ 18.7 µM) |  | 16 | 4 (≈ 9.34 µM) | 32 | 0.25 (≈ 0.584 µM) | 0.25 (≈ 0.584 µM)
4 | CN(C)c1ccc(C(=O)N/N=C/c2cc(Br)ccc2O)cc1 |  |  |  |  |  | > 16 | 
5 | O=C(N/N=C/c1cc(Br)cc(Br)c1O)c1ccc(CF)cc1 | 16 (≈ 37.2 µM) |  | 32 | 16 (≈ 37.2 µM) | 32 | 0.5 (≈ 1.16 µM) | 0.5 (≈ 1.16 µM)
6 | O=C(N/N=C/c1c(O)ccc2ccccc12)c1cc(Br)ccc1Br | 16 (≈ 35.7 µM) |  | 128 | 32 (≈ 71.4 µM) | 64 | 0.25 (≈ 0.558 µM) | 0.25 (≈ 0.558 µM)
7 | O=C(N/N=C/c1ccc(Br)cc1O)c1cc(Br)cc(Br)c1 | 16 (≈ 33.5 µM) | 1 (≈ 2.1 µM) | 4 | 4 (≈ 8.39 µM) | 16 | 1 (≈ 2.1 µM) | 
8 | C/C(=N\NC(=O)c1ccc(Br)cc1Br)c1cc(Br)cc(Br)c1O |  |  |  |  |  | > 16 | 
9 | O=C(N/N=C/c1cccc(Br)c1O)c1cccc(C(F)(F)F)c1 | 16 (≈ 41.3 µM) | 2 (≈ 5.17 µM) | 16 | 16 (≈ 41.3 µM) | 16 | 1 (≈ 2.58 µM) | 
10 | O=C(N/N=C/c1cc(Br)cc(Br)c1O)c1ccc(C(F)(F)F)cc1F | 16 (≈ 33.1 µM) | 0.5 (≈ 1.03 µM) | 533 | 64 (≈ 132 µM) | 133 | 0.12 (≈ 0.248 µM) | 
11 | O=C(N/N=C/c1ccc(Br)cc1O)c1cccc(Br)c1Br |  |  |  |  |  | > 16 | 
12 | CC(=O)Nc1ccc(C(=O)N/N=C/c2ccc(Br)cc2O)cc1 |  |  |  |  |  | > 16 | 
13 | O=C(N/N=C/c1cc(Cl)cc(Cl)c1O)c1cccc(Br)c1Br | 16 (≈ 34.3 µM) | 1 (≈ 2.14 µM) | 64 | 64 (≈ 137 µM) | 16 | 1 (≈ 2.14 µM) | 
14 | O=C(N/N=C/c1cc(Br)cc(Br)c1O)c1cccc(C(=O)N/N=C/c2cc(Br)cc(Br)c2O)c1 |  |  |  |  |  | > 16 | 
15 | O=C(N/N=C/c1cc(Br)cc(Br)c1O)c1cccc(C(F)(F)F)c1 |  |  |  |  |  | 2 (≈ 4.29 µM) | 
16 | O=C(N/N=C/c1cc(Cl)ccc1O)c1ccc(Br)c(Br)c1 | 32 (≈ 74 µM) | 1 (≈ 2.31 µM) | 267 | 16 (≈ 37 µM) | 533 | 0.06 (≈ 0.139 µM) | 
17 | Cc1ccc(O)c(/C=N/NC(=O)c2ccc(Br)cc2Br)c1 | 16 (≈ 38.8 µM) |  | 32 | 32 (≈ 77.7 µM) | 16 | 1 (≈ 2.43 µM) | 2 (≈ 4.85 µM)
18 | Cc1ccc(O)c(/C=N/NC(=O)c2cc(Br)ccc2O)c1 | 16 (≈ 45.8 µM) |  | 64 | 16 (≈ 45.8 µM) | 64 | 0.25 (≈ 0.716 µM) | 0.5 (≈ 1.43 µM)
19 | Cc1ccc(O)c(/C=N/NC(=O)c2cc(Br)ccc2Br)c1 | 32 (≈ 77.7 µM) | 0.5 (≈ 1.21 µM) | 32 | 32 (≈ 77.7 µM) | 32 | 1 (≈ 2.43 µM) | 
20 | O=C(N/N=C/c1c(O)ccc2ccccc12)c1cc(Br)cc(Br)c1 | 4 (≈ 8.93 µM) |  | 8 | 2 (≈ 4.46 µM) | 16 | 0.25 (≈ 0.558 µM) | 0.5 (≈ 1.12 µM)
21 | O=C(N/N=C/c1ccc(Br)cc1O)c1cccc(Br)c1 | 8 (≈ 20.1 µM) | 0.25 (≈ 0.628 µM) | 128 | 64 (≈ 161 µM) | 16 | 0.5 (≈ 1.26 µM) | 
22 | O=C(N/N=C/c1cc(Cl)ccc1O)c1cc(Br)ccc1Br | 32 (≈ 74 µM) |  | 236 | 59 (≈ 136 µM) | 128 | 0.25 (≈ 0.578 µM) | 0.25 (≈ 0.578 µM)
